Structures can show the parent of a compound that is named as a salt.
Legend:
[1] = system: caspase 3 and caspase 8 cleavage in L929 cells; assay: Western blot of caspase 3 and caspase 8 cleavage in L929 cells; assay type: cell-based, mouse; details: L929, 3 hours
Method in brief: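 L929 cells in 12-well plates at about 80% confluency were exposed for 3 h to test compound, DMSO or medium, each with 10 µM zVAD. Cells were lysed at room temperature in a Triton X-100/Tris-based 1× SDS sample buffer and boiled 10 min. Proteins were run on 15% SDS-PAGE and blotted to PVDF. Membranes were blocked in 5% milk and probed for caspase 3 and caspase 8 cleavage overnight at 4 °C. Three independent experiments.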

[2] = system: caspase 3 activity in L929 cell lysates; assay: Caspase 3 activity in L929 cell lysates; assay type: cell-based, mouse
Method in brief: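 L929 cells were cultured 12 h in 12-well plates, then exposed to test compound or DMSO for 0, 1, 2, 3 or 4 h. Protein was measured by BCA. Lysate was incubated with Ac-DEVD-pNA overnight at 37 °C and read at A405 minus blank. Three experiments, each in triplicate.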

[3] = system: L929^RIPK3-/- cells; assay: Cell viability assay with or without zVAD, L929 RIPK3 knockout; assay type: cell-based, mouse
Method in brief: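 L929 cells were grown in MEM with 10% FBS. RIPK3 was knocked out by CRISPR/Cas9 (sgRNA against mouse RIPK3), and knockout was confirmed by sequencing and immunoblot. Knockout lines with or without re-expressed RIPK3 K51A or K51A/R69H were seeded at 10,000–20,000 cells/well and left to attach for 24 h. Cells were exposed to test compound alone or with zVAD for 18–20 h. Viability was read by CCK-8 (1–2 h, 37 °C, A450). Three experiments in triplicate; CC50 by nonlinear regression.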

[4] = target: RIPK3-RIPK1 interaction (Mus musculus, UniProt Q9QZL0); assay: RIPK1 immunoprecipitation; assay type: cell-based; details: L929, 10 µM, 5 hours
RIPK3-RIPK1 interaction, sequence (Q9QZL0 whole entry): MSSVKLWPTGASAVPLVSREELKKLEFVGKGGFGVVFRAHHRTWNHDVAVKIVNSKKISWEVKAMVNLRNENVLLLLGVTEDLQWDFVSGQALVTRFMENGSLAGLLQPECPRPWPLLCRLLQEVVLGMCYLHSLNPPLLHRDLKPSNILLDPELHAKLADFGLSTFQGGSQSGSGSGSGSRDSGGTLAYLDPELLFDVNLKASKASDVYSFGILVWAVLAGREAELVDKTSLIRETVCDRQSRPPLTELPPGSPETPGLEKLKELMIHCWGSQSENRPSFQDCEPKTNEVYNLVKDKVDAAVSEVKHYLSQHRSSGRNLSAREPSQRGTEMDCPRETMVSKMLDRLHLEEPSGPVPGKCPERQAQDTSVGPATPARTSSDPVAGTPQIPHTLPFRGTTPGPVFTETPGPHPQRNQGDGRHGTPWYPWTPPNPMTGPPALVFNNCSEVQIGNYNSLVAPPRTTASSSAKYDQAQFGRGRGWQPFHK
Method in brief: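 Lysates were cleared at 17,000 g for 15 min at 4 °C, and an input sample was kept. Lysate was incubated with anti-RIPK1 antibody on protein A/G magnetic beads for 2 h at 4 °C. Co-precipitated RIPK3 was detected by Western blot. Normalized quantification came from three independent experiments.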

[5] = system: RIPK3 and MLKL phosphorylation in L929 cells; assay: Western blot of RIPK3 and MLKL phosphorylation, L929; assay type: cell-based, mouse; details: L929, inhibitors at 3 and 10 µM, necroptosis induced for 3 hours
Method in brief: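 L929 cells were grown in 6-well plates to about 80% confluency and given test compound or DMSO with zVAD (10 μM) for 1-2 h. Mouse TNF-α (20 ng/mL) was then added for 3 h. Cells were washed three times in cold PBS and lysed in 10 mM Tris-HCl pH 8.0, 1% SDS, 1 mM orthovanadate with protease and phosphatase inhibitors. Lysates were boiled for 10 min and stored at -80 °C. Phospho-RIPK3 and phospho-MLKL were immunoblotted after 10% SDS-PAGE and PVDF transfer.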

[6] = system: RIPK3 and MLKL phosphorylation in HT29 cells; assay: Western blot of RIPK3 and MLKL phosphorylation, HT29; assay type: cell-based, human; details: HT29, inhibitors at 3 and 10 µM, necroptosis induced for 3 hours
Method in brief: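 HT29 cells were grown in 12-well plates to about 80% confluency and given test compound or DMSO with zVAD (20 μM) for 1-2 h. Necroptosis was then induced with human TNF-α (40 ng/mL) plus SM-164 (100 nM) for 3 h. Cells were washed three times in cold PBS and lysed for 10 min at room temperature in RIPA buffer with protease and phosphatase inhibitors and SDS loading buffer. Phospho-RIPK3 and phospho-MLKL were immunoblotted after 10% SDS-PAGE and PVDF transfer.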

[7] = system: L929 cells (TNF-α-induced necroptosis); assay: Necroptosis induction and inhibition assay in L929; assay type: cell-based, mouse; details: for EC50: Mus musculus, L929, read-out: EC50^L929 against TNF-α-induced necroptosis, mouse TNF-α (20 ng/mL) and zVAD (10 μM), CCK-8
[8] = system: HT29 cells (TNF-α-induced necroptosis); assay: Necroptosis induction and inhibition assay in HT29; assay type: cell-based, human; details: for EC50: Homo sapiens, HT-29, read-out: EC50^HT29 against TNF-α-induced necroptosis, zVAD (20 μM), human TNF-α (40 ng/mL), Smac mimetic SM-164 (100 nM), CCK-8
[9] = system: L929 cells; assay: Cell viability assay with or without zVAD; assay type: cell-based, mouse; details: for on-target apoptosis in cells (in words): L929, murine cells
[10] = target: RIPK2 (Homo sapiens, UniProt O43353); assay: ADP-Glo kinase assay, RIPK2; assay type: biochemical
RIPK2, sequence (O43353 1-310): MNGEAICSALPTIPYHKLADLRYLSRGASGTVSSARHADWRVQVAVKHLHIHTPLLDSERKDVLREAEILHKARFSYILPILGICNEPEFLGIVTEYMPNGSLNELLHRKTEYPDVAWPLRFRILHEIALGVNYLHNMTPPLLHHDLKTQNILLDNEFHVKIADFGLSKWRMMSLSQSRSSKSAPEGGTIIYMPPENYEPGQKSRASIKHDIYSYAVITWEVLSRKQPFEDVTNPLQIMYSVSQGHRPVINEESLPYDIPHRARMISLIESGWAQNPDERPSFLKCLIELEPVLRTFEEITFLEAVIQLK
Method in brief: (§1)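 Human kinase domains were expressed in Sf-9 cells from baculovirus and purified by Ni-NTA then size exclusion: BRK 185-446 (C433T, C-terminal 6×His) and RIPK2 1-310 (C-terminal 10×His). Each was preincubated with test compound or DMSO in 40 mM Tris pH 7.5, 20 mM MgCl2, 0.1 mg/mL BSA. ATP was added to 20 µM final for 1 h at room temperature, and ADP was read by ADP-Glo luminescence.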

[11] = system: panel of 379 human kinases; assay: Selectivity profiling, Eurofins KinaseProfiler; assay type: biochemical; details: 379 kinases
[12] = target: panel of 379 human kinases (Homo sapiens, UniProt O43353); assay: Selectivity profiling, Eurofins KinaseProfiler; assay type: biochemical; details: read-out: inhibition rate against RIPK2
panel of 379 human kinases (Homo sapiens, UniProt O43353), sequence (O43353 whole entry): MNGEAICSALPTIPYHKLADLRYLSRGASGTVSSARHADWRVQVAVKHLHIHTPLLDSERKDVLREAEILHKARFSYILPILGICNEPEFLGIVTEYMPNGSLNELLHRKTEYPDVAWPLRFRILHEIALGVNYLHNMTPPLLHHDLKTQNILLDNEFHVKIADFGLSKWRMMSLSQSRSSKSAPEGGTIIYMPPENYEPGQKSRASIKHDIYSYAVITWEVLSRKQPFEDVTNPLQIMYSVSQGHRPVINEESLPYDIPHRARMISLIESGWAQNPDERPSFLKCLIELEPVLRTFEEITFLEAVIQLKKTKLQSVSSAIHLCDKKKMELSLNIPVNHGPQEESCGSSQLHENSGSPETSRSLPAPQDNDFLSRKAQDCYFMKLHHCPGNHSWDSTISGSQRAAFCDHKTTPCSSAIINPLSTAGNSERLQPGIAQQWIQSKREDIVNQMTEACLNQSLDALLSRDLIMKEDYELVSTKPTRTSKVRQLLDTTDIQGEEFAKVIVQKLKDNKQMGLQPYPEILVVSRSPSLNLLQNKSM

[13] = target: panel of 379 human kinases (Homo sapiens, UniProt Q13882); assay: Selectivity profiling, Eurofins KinaseProfiler; assay type: biochemical; details: read-out: inhibition rate against breast tumor kinase (BRK)
panel of 379 human kinases (Homo sapiens, UniProt Q13882), sequence (Q13882 whole entry, the tested form may be a part): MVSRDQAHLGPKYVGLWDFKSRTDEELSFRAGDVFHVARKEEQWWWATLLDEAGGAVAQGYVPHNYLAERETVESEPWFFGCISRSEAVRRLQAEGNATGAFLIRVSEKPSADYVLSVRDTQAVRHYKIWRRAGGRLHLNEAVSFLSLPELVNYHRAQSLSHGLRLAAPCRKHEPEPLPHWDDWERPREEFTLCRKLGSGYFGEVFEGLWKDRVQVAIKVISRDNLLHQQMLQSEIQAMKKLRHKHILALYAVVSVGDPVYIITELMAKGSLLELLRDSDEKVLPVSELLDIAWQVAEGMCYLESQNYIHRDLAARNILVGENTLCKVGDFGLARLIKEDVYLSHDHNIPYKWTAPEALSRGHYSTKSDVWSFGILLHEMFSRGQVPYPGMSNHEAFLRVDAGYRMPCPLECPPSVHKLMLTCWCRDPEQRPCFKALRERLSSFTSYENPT

[14] = target: BRK kinase domain (Homo sapiens, UniProt Q13882, C433T); assay: ADP-Glo kinase assay, BRK; assay type: biochemical
BRK kinase domain, sequence (Q13882 185-446 C433T): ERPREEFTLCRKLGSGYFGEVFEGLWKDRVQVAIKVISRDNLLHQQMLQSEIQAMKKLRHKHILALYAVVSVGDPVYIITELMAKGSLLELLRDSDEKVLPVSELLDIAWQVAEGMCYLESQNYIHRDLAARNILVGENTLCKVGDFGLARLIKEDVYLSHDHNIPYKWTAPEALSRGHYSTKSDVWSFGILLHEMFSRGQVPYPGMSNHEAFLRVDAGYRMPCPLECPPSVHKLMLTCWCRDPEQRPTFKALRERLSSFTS
Method in brief: as §1

SMILES	activation of the apoptotic pathway: cleavage of caspase 8 and caspase 3 (Western blot) [1]	concentration at which caspase 3 is activated [2] [µM]	change of CC50 between L929 and L929^RIPK3-/- cells [3]	interaction between RIPK3 and RIPK1 (co-immunoprecipitation) [4]	RIPK3 and MLKL phosphorylation induced by TNF-α (Western blot) [5]	RIPK3 and MLKL phosphorylation induced by TNF-α (Western blot) [6]	EC50 [7] [nM]	EC50 [8] [nM]	concentration at which cleavage of caspases 8 and 3 is seen (Western blot) [1] [µM]	change of CC50 in the presence or absence of zVAD ([9]; L929)	also measured
CC(C)S(=O)(=O)c1cc2c(Nc3ccc4sc(C5CCCC5)nc4c3)ccnc2cc1OCCO [LK01045, 2-((4-((2-cyclopentylbenzo[d]thiazol-5-yl)amino)-6-(isopropylsulfonyl)quinolin-7-yl)oxy)ethan-1-ol]	nor activate the apoptotic pathway	> 50	remain largely unchanged	neither increase the interaction of RIPK3 with RIPK1	effectively inhibits RIPK3 and MLKL phosphorylation	effectively inhibits RIPK3 and MLKL phosphorylation	610	160	–	–	stronger potency compared to GSK'872 (EC50, L929) ([7]; L929 necroptosis): approximately 6 fold; stronger potency compared to LK01003 (EC50, L929) ([7]; L929 necroptosis): approximately 6 fold; stronger potency compared to GSK'872 (EC50, HT29) ([8]; HT29 necroptosis): ~49 fold; stronger potency compared to LK01003 (EC50, HT29) ([8]; HT29 necroptosis): ~5 fold
CC[C@@H](C)c1nc2cc(Nc3ccnc4ccc(S(=O)(=O)C(C)C)cc34)ccc2s1.Cl [LK01002, (R)-2-(sec-butyl)-N-(6-(isopropylsulfonyl)quinolin-4-yl)benzo[d]thiazol-5-amine hydrochloride]	nor activate the apoptotic pathway	> 50	remain largely unchanged	neither increase the interaction of RIPK3 with RIPK1	effectively inhibit RIPK3 and MLKL phosphorylation	effectively inhibit RIPK3 and MLKL phosphorylation	4800	2000	–	–	–
CCC(C)c1nc2cc(-c3nn(C(C)(C)C)c4ncnc(N)c34)ccc2s1 (stereo not shown) [LK01004, 1-(tert-butyl)-3-(2-(sec-butyl)benzo[d]thiazol-5-yl)-1H-pyrazolo[3,4-d]pyrimidin-4-amine]	–	–	–	–	–	–	3000	–	> 100	do not change significantly in the presence or absence of zVAD	RIPK3-independent cell killing (off-target toxicity) ([9]; L929): still exhibit a substantial portion of RIPK3-independent cell killing; on-target apoptosis in cells (in words) [9]: do not induce on-target apoptosis
Cl.O=S1(=O)C=C(C2CC2)c2cc3nccc(Nc4ccc5sc(C6CCCC6)nc5c4)c3cc21 [LK01033, 8-((2-cyclopentylbenzo[d]thiazol-5-yl)amino)-3-cyclopropylthieno[2,3-g]quinoline 1,1-dioxide hydrochloride]	–	–	–	–	–	–	390	110	> 10	does not change significantly in the presence or absence of zVAD	–
CC[C@H](C)c1nc2cc(Nc3ccnc4ccc(S(=O)(=O)C(C)C)cc34)ccc2s1 [LK01001, (S)-2-(sec-butyl)-N-(6-(isopropylsulfonyl)quinolin-4-yl)benzo[d]thiazol-5-amine hydrochloride]	–	–	–	–	–	–	7000	4100	–	–	–
Cl.O=S1(=O)C=C(C2CC2)c2cc3nccc(Nc4ccc5scnc5c4)c3cc21 [Zharp-99, 8-(benzo[d]thiazol-5-ylamino)-3-cyclopropylthieno[2,3-g]quinoline 1,1-dioxide hydrochloride, reference compound]	–	–	–	–	–	–	70	220	0.1	–	difference of CC50 in the presence or absence of zVAD ([9]; L929): ~ 36 fold
N#Cc1c(Oc2ccc(F)c(NC(=O)Cc3cccc(C(F)(F)F)c3)c2)ccc2nc(NC(=O)C3CC3)sc12 [TAK-632, N-(7-Cyano-6-(4-fluoro-3-(2-(3-(trifluoromethyl)phenyl)acetamido)phenoxy)benzo[d]thiazol-2-yl)cyclopropanecarboxamide, reference compound]	–	–	–	–	–	–	–	–	> 100	–	–
CC(C)(C)n1nc(-c2ccc3sc(C4CCCC4)nc3c2)c2c(N)ncnc21 [LK01005, 1-(tert-butyl)-3-(2-cyclopentylbenzo[d]thiazol-5-yl)-1H-pyrazolo[3,4-d]pyrimidin-4-amine]	–	–	–	–	–	–	2100	–	> 100	do not change significantly in the presence or absence of zVAD	RIPK3-independent cell killing (off-target toxicity) ([9]; L929): still exhibit a substantial portion of RIPK3-independent cell killing; on-target apoptosis in cells (in words) [9]: do not induce on-target apoptosis
CC(C)S(=O)(=O)c1ccc2nccc(Nc3ccc4sc(C5CCCC5)nc4c3)c2c1.Cl [LK01003, 2-cyclopentyl-N-(6-(isopropylsulfonyl)quinolin-4-yl)benzo[d]thiazol-5-amine hydrochloride]	nor activate the apoptotic pathway	> 50	remain largely unchanged	neither increase the interaction of RIPK3 with RIPK1	effectively inhibit RIPK3 and MLKL phosphorylation	effectively inhibit RIPK3 and MLKL phosphorylation	3700	850	–	–	IC50 [10]: 48 nM; selectivity index (SI), RIPK2 over RIPK3 [10]: 24; S (35) score ([11]; 1 μM): approximately 0.005; S (35) score ([11]; 10 μM): approximately 0.03; number of kinases with over 65% inhibition rate ([11]; 10 μM): 12 kinases; inhibition at 1 µM [12]: > 65%; inhibition at 1 µM [13]: > 65%; IC50 [14]: 248 nM; selectivity index (SI), BRK over RIPK3 [14]: 124

— article PMC12062462 (Nature Communications, 2025)
